# PME-1 inh: PME-1 inhibitors via competitive probe labeling, primary screen, biochemical, fluorescence polarization, FP-Rh probe, HTS. recombinant PME-1. hit rate 0.53% among 320,000. inhibition, % at 5.9 µM;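 active = inhibition above the campaign mean of all compounds plus 3 SD, cut at about 26% in these data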;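 also: competitive labeling of PME-1 active site by serine hydrolase directed probe; 0% = PME-1 with DMSO and 100% = wells lacking PME-1 enzyme; inhibitors block probe labeling so polarization falls and inhibition rises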
# Fam108B counter: mouse Fam108B serine hydrolase inhibitors, primary screen, counter-screen for RBBP9 inhibitor project, biochemical, fluorescence polarization | recombinant Fam108B, FP-Rh probe fluorescence polarization | inhibition, % at 9.51 µM | hit rate 0.33% among 300,000 | AID 1947, 2009;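 active = inhibition above the screen mean inhibition plus 3 SD, computed separately per campaign, cut at about 18% in these data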;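 also: inhibitors lower polarization as less probe binds the enzyme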
# mABHD4 FP: ABHD4 inhibitors, primary screen, biochemical, fluorescence polarization, mouse | (Lyso)-N-acylphosphatidylethanolamine lipase (Mus musculus), Q8VD66 | purified mABHD4, FP-Rh probe fluorescence polarization | inhibition, % at 8.92 µM | hit rate 0.54% among 370,000 | AID 720543, 2013;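 active = inhibition exceeding the mean over every tested compound plus 3 SD, cut at about 30% in these data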;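 also: 0% = plate median of compound wells and 100% = S159A mutant with DMSO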
#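 Material: mouse ABHD4 enzyme, wild type; Benchmarks: S159A mutant high control, sample median low control; Buffer or medium: HEPES pH 7.0, NaCl, Pluronic buffer; Signal: fluorescence polarization; Read-out: percent inhibition of probe binding, normalized to plate controls; Timing: pre-incubation 45 min, probe exposure 60 min, at 25 °C; Dosing: 8.92 µM, single dose.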
# SIAE inh: human SIAE inhibitors, primary screen, biochemical, fluorescence polarization, FP-Rh probe, 1536-well HTS | inhibition, % at 9.66 µM | hit rate 0.69% among 370,000 | AID 1053197, 2014 | Sialate O-acetylesterase (Homo sapiens), Q9HAT2 | SIAE FP-Rh probe binding;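 active = inhibition above a cutoff: mean of compounds within the control limits plus 3 SD of those, cut at about 17% in these data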;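 also: 0% = plate median of compound wells and 100% = probe without SIAE protein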
# Target sequence (Q9HAT2 whole entry, looked up): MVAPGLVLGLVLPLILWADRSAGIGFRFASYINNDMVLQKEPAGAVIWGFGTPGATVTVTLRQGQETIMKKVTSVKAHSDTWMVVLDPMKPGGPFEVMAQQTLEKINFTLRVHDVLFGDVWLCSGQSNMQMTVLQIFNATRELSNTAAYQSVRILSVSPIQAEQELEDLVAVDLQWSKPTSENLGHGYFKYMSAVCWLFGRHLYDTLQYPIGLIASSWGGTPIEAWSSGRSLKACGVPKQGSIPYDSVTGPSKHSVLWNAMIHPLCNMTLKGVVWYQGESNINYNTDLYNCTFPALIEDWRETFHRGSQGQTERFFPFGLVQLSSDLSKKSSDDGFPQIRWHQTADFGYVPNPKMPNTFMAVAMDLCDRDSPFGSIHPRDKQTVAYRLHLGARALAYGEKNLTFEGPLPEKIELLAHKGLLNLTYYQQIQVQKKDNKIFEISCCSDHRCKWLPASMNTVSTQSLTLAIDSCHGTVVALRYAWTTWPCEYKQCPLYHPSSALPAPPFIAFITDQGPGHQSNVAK
# HTRA1 inh: HTRA1 serine protease inhibitors, primary screen, biochemical, fluorescence polarization, HTS; AID 504803, 2011; inhibition, % at 5.96 µM; hit rate 0.5% among 340,000; recombinant HTRA1, FP-rhodamine activity-based probe; in the data active = inhibition above about 36%;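 also: 0% = enzyme with DMSO and 100% = wells lacking enzyme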
# TCR-CD3 inh: inhibitors of human TCR-CD3 interaction, primary screen, biochemical, fluorescence, TAMRA-labeled TCR probe | hit rate 0.37% among 360,000 | inhibition, % at 9.4 µM | T-cell receptor (TCR); in the data active = inhibition above about 19%;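 also: recombinant mutant TCR 2C K166C tagged with TAMRA read by polarization; 0% = receptor in buffer alone and 100% = receptor with positive control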
# An asterisk follows results filed as active; . = not tested or not shown. Most compounds without a hit are left out; they make up all but 1.8% or so of the library.
SMILES,PME-1 inh,Fam108B counter,mABHD4 FP,SIAE inh,HTRA1 inh,TCR-CD3 inh
Cc1ccc(NC(=O)COC(=O)c2cccc3c2C(=O)c2ccccc2C3=O)c(C)c1,85*,5,5,-4,-1,3
Cc1ccc(-c2c(C(=O)NC3CCCC3)oc(=O)c3ccccc23)cc1,.,.,-9,4,.,.
Cc1cc(O)c(C=O)c2c1C(=O)Oc1c(CO)c(O)c3c(c1O2)C(O)OC3=O (configuration not stated),8,12,.,.,41*,.
Cc1cc(Nc2cccc(Cl)c2)nc(NCc2ccccc2)n1,4,7,19,24*,-29,0
Cc1cnc(C(=O)N(c2ccccc2)C(c2ccccc2)c2nc3ccccc3[nH]2)cn1 (configuration not stated),.,.,0,-2,.,-4
CCOC(=O)c1c(C)oc2c1c(C=NCC1CCCO1)c(O)c1ccccc12 (configuration not stated),.,.,21,8,8,-7
COC(=O)[C@]12C[C@H](CC(=O)NCCc3ccccc3OC)C(=O)N(CCC3=CCCCC3)C1=C[C@H](C(C)C)O[C@@H]2C1CC1,.,.,-5,0,.,.
COc1ccc(OCCn2cc(/C=N/NC(=O)c3ccncc3)c3ccccc32)cc1,32*,9,1,12,-5,3
Cc1ccc(NS(=O)(=O)c2cccc(C(=O)N3CCN(c4ncccn4)CC3)c2)cc1,31*,.,5,4,1,5
CN(C)S(=O)(=O)c1ccc(Cl)c(NC(=O)COC(=O)c2ccc(O)cc2)c1,14,4,1,1,0,-1
Oc1[nH]c2ccccc2c1N=Nc1nc2ccccc2s1,29*,5,-6,-1,11,-2
COc1ccc(-c2cc(-c3ccc(C)cc3)n[nH]2)c(O)c1,47*,5,-10,11,-1,-4
O=C(Nc1ccc([N+](=O)[O-])cc1)Nc1nc(-c2ccc(Cl)s2)cs1,44*,11,0,4,-8,1
Cc1ccc(S(=O)(=O)N(C)C)cc1NC(=O)CCc1c[nH]c2ccccc12,5,-3,-1,2,-1,5
COC(=O)N1C(=O)[C@](c2ccccc2)(C(C)C)N1C(=O)OC,35*,-4,1,5,-2,7
COC(=O)C1CN(Cc2ccc(OC)cc2)CCS(=O)(=O)N1Cc1cn(Cc2ccc(C)cc2)nn1 (configuration not stated),.,.,0,-1,.,.
COc1ccc(OC)c(N2C(=O)CC(Cc3ccc(C)cc3)C2=O)c1 (configuration not stated),31*,-1,5,-6,-3,-5
O=[N+]([O-])c1cc(/C=N/NC(=S)Nc2ccccc2Cl)ccc1Cl,-3,0,-3,-13,-12,-3
CCn1cc(C(=O)O)c(=O)c2cnc(N3CCN(C(=S)NC(=O)c4ccc(OC)cc4)CC3)nc21,-2,-1,-3,17*,1,-8
C=CCOc1c(Br)cc(/C=N/Nc2ccc(C(=O)O)cc2)cc1OCC,48*,17,28,16,-5,5
N#CC(C#N)=NNc1ccc(S(=O)(=O)N2CCCCC2)cc1,28*,3,9,0,-7,-1
CC(C)(C)c1ccc(NC(=O)C2=CC=CN3CCS(=O)(=O)N=C23)cc1,55*,.,-2,-1,0,2
COC(=O)[C@]1(CNC(=O)c2cc(F)ccc2F)CC(=O)N(C)[C@@H]1c1ccccc1,.,.,1,3,.,.
CCCCNC(=O)O[C@H]1CC[C@@]23CCCN2C(=O)CCC[C@H]3C1,.,.,7,-1,.,.
Cc1nn(CCC(=O)NNC(=O)Nc2ccccc2F)c(C)c1[N+](=O)[O-],.,.,2,-7,.,.
SMILES,PME-1 inh,Fam108B counter,mABHD4 FP,SIAE inh,HTRA1 inh,TCR-CD3 inh
O=C(N/N=C/c1cc(Br)ccc1O)C(=O)Nc1ccccc1OC(F)(F)C(F)F,-3,1,14,3,46*,10
Cc1ccc(-c2nc(C3CCN(S(=O)(=O)c4ccc(C(F)(F)F)cc4)CC3)no2)cc1,2,5,8,2,2,2
O=C(NCCC1=CCCCC1)C1CCN(S(=O)(=O)c2ccccc2[N+](=O)[O-])CC1,.,.,-5,-8,.,.
O=C(NCCc1c[nH]c2ccccc12)OCc1cn(Cc2ccc(F)cc2F)nn1,.,.,-3,10,.,.
Cc1ccc(S(=O)(=O)N2CCN(C(=O)Cn3cnc4c3c(=O)n(C)c(=O)n4C)CC2)cc1C,42*,.,-1,1,0,3
Nc1c(C(=O)Nc2nc3ccccc3s2)sc2nc(-c3cccs3)ccc12,34*,8,.,.,-15,.
COc1oc(C(=O)NC2CCCCC2)c(-c2ccc(Cl)cc2)c1S(=O)(=O)c1ccccc1,.,.,0,0,-1,8
O=C(CN(CCc1ccccc1)S(=O)(=O)c1ccc(F)cc1)N1CCOCC1,.,.,8,4,.,.
CCCC[C@H]1C2CC(OC(=O)Nc3cc(C)cc(C)c3)C(C2)[C@H]2CCCCN21 (some centres not stated),.,.,7,5,.,.
Cc1ccc(N=Nc2c(N)n(-c3ccccc3)[nH]c2=O)cc1,35*,2,15,4,6,4
C#CCNC(=O)C[C@H]1C(=O)N(CCc2ccc(Cl)cc2)C2=CCCC[C@@]21C(=O)OCC,.,.,3,-2,.,.
COc1cc(CNc2ccc(O)cc2)cc(Br)c1OCc1ccccc1F,42*,9,.,.,33,.
COc1ccc(OC)c(-c2nnc3n2N=C(c2ccc(OC(F)F)c(OCC4CC4)c2)CS3)c1,.,.,-20,-20,-122,-4
COc1cccc(CN(C(=O)Cc2c[nH]c3ccccc23)C(C(=O)NC2CCCCC2)c2ccc(C)o2)c1 (configuration not stated),-7,-3,-6,18*,-33,-1
O=C(COC(=O)c1cccc(Br)c1)NC1CCCCCCC1,.,.,-5,-1,-22,-5
COc1ccc(-c2c/c(=N\c3nc(-c4ccccc4)c(C)s3)c3ccccc3o2)cc1O,31*,15,-2,5,-4,5
C/C(=N/Nc1nc(-c2ccccc2F)nc2ccccc12)c1ccccc1O,26*,7,10,-2,-1,0
CCc1nnc(NC(=O)c2ccc(S(=O)(=O)N3CCc4ccccc4C3)cc2)s1,2,-3,3,-1,2,6
Cc1cc(C)c2[nH]c(O)c(N=NC3=NC(=O)CS3)c2c1,28*,5,18,10,29,3
O=[N+]([O-])c1cc(S(=O)(=O)Nc2cccc(C(F)(F)F)c2)ccc1-n1nnc2ccccc21,33*,-4,-9,-6,-42,-2
c1ccc(-c2cc(-c3nnc4sc(Cc5cccs5)nn34)[nH]n2)cc1,.,.,-22,-17,.,.

# Bioassay records as filed in PubChem BioAssay.
